Test results taken from ChEMBL document CHEMBL3351328.
pIC50: −log10 of the molar value. Each block holds one compound with its values, some of them ahead of it.

Experiments:
[1] = target: T1, Inosine-5'-monophosphate dehydrogenase (Cryptosporidium parvum, UniProt Q8T6T2); assay: Inhibition of Cryptosporidium parvum IMPDH assessed as reduction in NADH production
T1 sequence (Q8T6T2 whole entry): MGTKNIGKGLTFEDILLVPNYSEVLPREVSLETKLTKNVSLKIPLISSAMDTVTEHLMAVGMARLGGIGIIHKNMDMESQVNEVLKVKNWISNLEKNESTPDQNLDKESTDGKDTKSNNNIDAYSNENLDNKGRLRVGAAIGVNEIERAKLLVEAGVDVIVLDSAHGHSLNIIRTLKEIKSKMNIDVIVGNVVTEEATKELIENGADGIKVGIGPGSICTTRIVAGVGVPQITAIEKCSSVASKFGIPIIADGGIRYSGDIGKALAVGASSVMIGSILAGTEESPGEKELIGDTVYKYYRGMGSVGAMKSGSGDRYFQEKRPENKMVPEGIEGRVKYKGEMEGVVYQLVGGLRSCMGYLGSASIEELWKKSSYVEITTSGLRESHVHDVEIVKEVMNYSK
How it was run: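 Purified expressed CpIMPDH enzyme; activity followed by NADH production. IC50 taken as the average of three independent experiments unless otherwise noted.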

[2] = target: Inosine-5'-monophosphate dehydrogenase 2 (Homo sapiens) (UniProt P12268); assay: Inhibition of human IMPDH2 assessed as reduction in NADH production at 5 uM
Sequence of Inosine-5'-monophosphate dehydrogenase 2 (Homo sapiens) (P12268 2-514 limits assumed): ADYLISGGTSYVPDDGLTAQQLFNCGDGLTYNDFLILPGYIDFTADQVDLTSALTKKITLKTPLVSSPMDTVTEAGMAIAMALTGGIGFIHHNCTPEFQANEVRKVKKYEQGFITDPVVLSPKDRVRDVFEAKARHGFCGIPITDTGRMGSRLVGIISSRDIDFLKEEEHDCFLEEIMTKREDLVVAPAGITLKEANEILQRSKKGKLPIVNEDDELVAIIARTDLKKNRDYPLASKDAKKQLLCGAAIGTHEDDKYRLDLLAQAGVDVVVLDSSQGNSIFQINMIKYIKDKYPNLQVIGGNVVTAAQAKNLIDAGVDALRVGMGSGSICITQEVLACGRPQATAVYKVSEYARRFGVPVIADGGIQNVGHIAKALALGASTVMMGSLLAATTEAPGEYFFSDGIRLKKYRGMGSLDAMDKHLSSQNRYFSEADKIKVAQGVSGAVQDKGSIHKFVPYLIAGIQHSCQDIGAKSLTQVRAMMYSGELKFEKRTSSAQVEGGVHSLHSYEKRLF

SMILES: O=C(Cn1ncc2c(=O)oc3ccccc3c21)Nc1ccc(F)cc1
pIC50 [1]: 6.34 | inhibition [2]: < 20%

SMILES: COc1ccc(NC(=O)Cn2ncc3c(=O)oc4ccccc4c32)cc1OC
pIC50 [1]: 5.60

SMILES: O=C(Cn1ncc2c(=O)oc3ccccc3c21)Nc1ccc(C(F)(F)F)cc1
pIC50 [1]: 6.24 | inhibition [2]: < 20%

SMILES: O=C(Cn1ncc2c(=O)oc3ccccc3c21)Nc1ccc2cc[nH]c2c1
pIC50 [1]: 6.92 | inhibition [2]: < 20%

SMILES: O=C(Cn1ncc2c(=O)oc3ccccc3c21)Nc1ccc(Cl)c(Cl)c1
pIC50 [1]: 7.36 | inhibition [2]: < 20%

SMILES: COc1cc(NC(=O)Cn2ncc3c2-c2ccccc2OC3)ccc1Cl
pIC50 [1]: 7.15 | inhibition [2]: < 20%

SMILES: O=C(Cn1ncc2c(=O)oc3ccccc3c21)Nc1ccc2[nH]cnc2c1
pIC50 [1]: 5.60

SMILES: O=C(Cn1ncc2c(=O)oc3ccccc3c21)Nc1ccc2ncccc2c1
pIC50 [1]: 7.10 | inhibition [2]: < 20%

pIC50 [1]: < 5.30
SMILES: O=C(Cn1ncc2c(=O)oc3ccccc3c21)Nc1ccc(Cl)cc1Cl

SMILES: O=C(Cn1ncc2c(=O)oc3ccccc3c21)Nc1ccc2c(c1)OCCO2
pIC50 [1]: 6.72 | inhibition [2]: < 20%

SMILES: COc1cc(NC(=O)Cn2ncc3c(=O)oc4cc(C)ccc4c32)ccc1Cl
pIC50 [1]: 5.70

SMILES: COc1cccc(NC(=O)Cn2ncc3c(=O)oc4ccccc4c32)c1
pIC50 [1]: 5.82

SMILES: O=C(Cn1ncc2c(=O)oc3ccccc3c21)Nc1ccc2ccccc2c1
pIC50 [1]: 7.17 | inhibition [2]: < 20%

SMILES: COc1cc(NC(=O)C(C)n2ncc3c(=O)oc4ccccc4c32)ccc1Cl (stereo unspecified)
pIC50 [1]: 7.20 | inhibition [2]: < 20%

SMILES: COc1cc(NC(=O)Cn2ncc3c(=O)oc4ccccc4c32)ccc1Cl
pIC50 [1]: 7.70 | inhibition [2]: < 20%

SMILES: COc1cc(NC(=O)Cn2ncc3c2-c2ccccc2CC3)ccc1Cl
pIC50 [1]: 7.00 | inhibition [2]: < 20%

pIC50 [1]: < 5.30
SMILES: O=C(Cn1ncc2c(=O)oc3ccccc3c21)Nc1ccc2[nH]ccc2c1

pIC50 [1]: < 5.30
SMILES: O=C(Cn1ncc2c(=O)oc3ccccc3c21)Nc1cccc(Cl)c1

pIC50 [1]: < 5.30
SMILES: O=C(Cn1ncc2c(=O)oc3ccccc3c21)Nc1ccccc1Cl

pIC50 [1]: < 5.30
SMILES: COc1cc(N(C)C(=O)Cn2ncc3c(=O)oc4ccccc4c32)ccc1Cl
